Measured values as given in ChEMBL document CHEMBL3044705, “Synthesis and insecticidal activity of an oxabicyclolactone and novel pyrethroids” (2012).

What was measured:
Assay type in all cases: functional
Sitophilus zeamais [1] = experiment: Insecticidal activity against Sitophilus zeamais assessed as mortality at 50 ug applied on thoracic tergite at 25 +/- 0.5 degC and 75 +/- 5 % RH without food for 12 hr
Outline: (§1)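 Topical contact assay. Dose was expressed per mg of insect body weight: 5 μg/mg for P. americana, 10 µg/mg for A. monuste orseis, and 50 μg/mg for A. obtectus and S. zeamais. The acetone control received solvent only. Insects were held in Petri dishes in an incubator with a 12 h photoperiod. Dead and motionless insects were both counted as dead. Mean percent mortality was compared by Tukey test at the 0.05 level.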

Ascia monuste [2] = experiment: Insecticidal activity against Ascia monuste orseis assessed as mortality at 10 ug applied on thoracic tergite at 25 +/- 0.5 degC and 75 +/- 5 % RH with food for 12 hr; outline: as §1
Acanthoscelides obtectus [3] = experiment: Insecticidal activity against Acanthoscelides obtectus assessed as mortality at 50 ug applied on thoracic tergite at 25 +/- 0.5 degC and 75 +/- 5 % RH without food for 12 hr; outline: as §1
Ascia monuste [4] = experiment: Insecticidal activity against Ascia monuste orseis assessed as mortality at 10 ug applied on thoracic tergite at 25 +/- 0.5 degC and 75 +/- 5 % RH with food for 24 hr; outline: as §1
Sitophilus zeamais [5] = experiment: Insecticidal activity against Sitophilus zeamais assessed as mortality at 50 ug applied on thoracic tergite at 25 +/- 0.5 degC and 75 +/- 5 % RH without food for 24 hr; outline: as §1
Acanthoscelides obtectus [6] = experiment: Insecticidal activity against Acanthoscelides obtectus assessed as mortality at 50 ug applied on thoracic tergite at 25 +/- 0.5 degC and 75 +/- 5 % RH without food for 24 hr; outline: as §1
Periplaneta americana [7] = experiment: Insecticidal activity against second-instar nymph Periplaneta americana (American cockroach) assessed as mortality at 5 ug applied on thoracic tergite at 25 +/- 0.5 degC and 75 +/- 5 % RH with food for 12 hr; outline: as §1
Periplaneta americana [8] = experiment: Insecticidal activity against second-instar nymph Periplaneta americana (American cockroach) assessed as mortality at 5 ug applied on thoracic tergite at 25 +/- 0.5 degC and 75 +/- 5 % RH with food for 24 hr; outline: as §1

Compound	mortality (Sitophilus zeamais [1])	mortality (Ascia monuste [2])	mortality (Acanthoscelides obtectus [3])	mortality (Ascia monuste [4])	mortality (Sitophilus zeamais [5])	mortality (Acanthoscelides obtectus [6])	mortality (Periplaneta americana [7])	mortality (Periplaneta americana [8])
CCOc1ccc(C=C[C@H]2[C@H](C(=O)OC)C2(C)C)cc1	97.5%	75%	97.5%	92.5%	100%	97.5%	75%	
COC(=O)[C@H]1[C@H](C=Cc2c(F)c(F)c(F)c(F)c2F)C1(C)C	97.5%	100%	100%	100%	100%	100%	100%	100%
COC(=O)[C@H]1[C@H](C=Cc2cccc(OC)c2)C1(C)C	92.5%	75%	82.5%	95%	97.5%	92.5%	92%	
COC(=O)[C@H]1[C@H](C=Cc2ccccc2OC)C1(C)C	95%	62.5%	87.5%	95%	95%	95%	100%	100%
COC(=O)[C@@H]1[C@@H](C=O)C1(C)C	42.5%	50%	90%	67.5%	45%	97.5%	67%	71%
COC(=O)[C@H]1[C@H](C=O)C1(C)C	45%	27.5%	100%	47.5%	47.5%	100%	79.33%	96%
CC1(C)C2COC(=O)C21 (stereo not given)	85%	100%	100%	100%	90%	100%	100%	100%
COC(=O)[C@H]1[C@H](C=Cc2ccccc2Cl)C1(C)C (mixture of isomers)	82.5%	100%	97.5%	100%	90%	97.5%	67%	67%
CC1(C)C(C=C(Cl)Cl)C1C(=O)OCc1cccc(Oc2ccccc2)c1 (stereo not given) [PERMETHRIN]	85.5%	100%	100%	100%	90%	100%	87.5%	97.5%
